Experimental findings from ChEMBL document CHEMBL1156741, “Development of photoaffinity probes for gamma-secretase equipped with a nitrobenzenesulfonamide-type cleavable linker” (Bioorg Med Chem Lett, 2009) are described below.

The target of assay [1] is T1, Gamma-secretase (Homo sapiens) (UniProt Q96BI3+Q9NZ42+Q8WW43+P49768+Q92542+P49810). Briefly: Binding affinity to gamma-secretase in human HeLa cell lysate assessed as presenilin 1 C-terminal fragment photolabeling by Western blotting. Format: cell-free. In outline: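 CHAPSO-solubilized HeLa cell lysate (about 150 µg) was mixed with the probe and photolabeled. PS1 CTF labeling was then detected by western blotting on nitrocellulose with chemiluminescence.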

A short description of assay [2]: Inhibition of gamma-secretase assessed as inhibition of Abeta42 generation at 1 uM.
Assay [3] is described as follows: Inhibition of gamma-secretase assessed as inhibition of Abeta40 generation at 1 uM.
Assay [4] has as its target T1, Gamma-secretase (Homo sapiens). As to the kind of experiment: Binding affinity to gamma-secretase in human HeLa cell lysate assessed as biotinylated presenilin 1 C-terminal fragment by Western blotting in absence of 2-mercaptoethanol. Format: cell-free. The gist of the method: (§1)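 Streptavidin sepharose beads carrying biotinylated proteins captured after photolabeling were treated in carbonate buffer (pH 9.2) with 2% SDS, with or without 3% 2-mercaptoethanol, for 4 h at 20 °C. Proteins were transferred to nitrocellulose and detected by western blotting with chemiluminescence.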
For orientation: In western blotting, separated proteins are transferred to a membrane and probed.

Assay [5] has the same target. Briefly: Binding affinity to gamma-secretase in human HeLa cell lysate assessed as biotinylated presenilin 1 C-terminal fragment by Western blotting in presence of 2-mercaptoethanol. Format: cell-free. The gist of the method: as §1

The source made the active and inactive calls. The calls are words filed in the database; no cut-off is given here.

As for `C[C@H](NC(=O)[C@@H](NC(=O)Cc1cc(F)cc(F)c1)c1ccccc1)C(=O)NCc1ccc(C(=O)c2ccc(CNCCCCCCCC(=O)NCCCCCCCN(C)S(=O)(=O)c3ccc(C(=O)NCCCCCC(=O)CCCC[C@@H]4SC[C@@H]5NC(=O)N[C@@H]54)cc3[N+](=O)[O-])cc2)cc1`, the result in assay [1] was Active. Further, the results for the inhibition in assay [2] and in assay [3] were 89.3% and 62.3%, respectively.
The matching figures for `C[C@H](NC(=O)[C@@H](NC(=O)Cc1cc(F)cc(F)c1)c1ccccc1)C(=O)NCc1ccc(C(=O)c2ccc(CNCCCCCC(=O)NCCCCCCCN(C)S(=O)(=O)c3ccc(C(=O)NCCCCCC(=O)CCCC[C@@H]4SC[C@@H]5NC(=O)N[C@@H]54)cc3[N+](=O)[O-])cc2)cc1`: “Active”, 59.3% and 78.2%.
Turning to `C[C@H](NC(=O)[C@@H](NC(=O)Cc1cc(F)cc(F)c1)c1ccccc1)C(=O)NCc1ccc(C(=O)c2ccc(CNCC(=O)NCCCCCCCN(C)S(=O)(=O)c3ccc(C(=O)NCCCCCC(=O)CCCC[C@@H]4SC[C@@H]5NC(=O)N[C@@H]54)cc3[N+](=O)[O-])cc2)cc1`, the outcome in assay [1] was Active. In addition, the inhibition in assay [2] was found to be 77%; in assay [3] it was 81.9%.
`C[C@H](NC(=O)[C@@H](NC(=O)Cc1cc(F)cc(F)c1)c1ccccc1)C(=O)NCc1ccc(C(=O)c2ccc(CNCCCCCCCC(=O)NCCCN(C)S(=O)(=O)c3ccc(C(=O)NCCCCCC(=O)CCCC[C@@H]4SC[C@@H]5NC(=O)N[C@@H]54)cc3[N+](=O)[O-])cc2)cc1`: in assay [4], the result was inactive. Besides, the outcome in assay [5] and in assay [1] was Active. Besides, the inhibition in assay [2] was determined as 66.2%; in assay [3], 62.8%.
Turning to `C[C@H](NC(=O)Cc1cc(F)cc(F)c1)C(=O)N[C@H](C(=O)OC(C)(C)C)c1ccccc1`, the inhibition in assay [2] worked out at 76.3%; in assay [3], 77.4%.
Turning to `C[C@H](NC(=O)[C@@H](NC(=O)Cc1cc(F)cc(F)c1)c1ccccc1)C(=O)NCc1ccc(C(=O)c2ccc(CNCCCCCC(=O)NCCCN(C)S(=O)(=O)c3ccc(C(=O)NCCCCCC(=O)CCCC[C@@H]4SC[C@@H]5NC(=O)N[C@@H]54)cc3[N+](=O)[O-])cc2)cc1`, in assay [1], the outcome was Active. The inhibition in assay [2] stood at 60.2%; in assay [3], 54.9%.

Usually inhibition stands for the relative decrease from the control value, in per cent.
